Data reported in ChEMBL document CHEMBL4024783, “Alkylated Piperazines and Piperazine-Azole Hybrids as Antifungal Agents” (J Med Chem, 2018).
Converted amounts (≈) assume the structure as drawn. The source made the active and inactive calls. The calls are words filed in the database; no cut-off is given here.

Experiments:
Candida albicans [1] = experiment: Fungistatic activity against Candida albicans ATCC 10231 at 1 to 4 times MIC incubated for 24 hrs by time kill assay; assay type: functional
How it was run: (§1)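 Overnight YPD cultures diluted in RPMI 1640 to an inoculum of 1–4 × 10^5 CFU/mL. […] Final volume 4 mL, 35 °C, 200 rpm, 24 h. Sampled at 0, 3, 6, 9, 12 and 24 h, serially diluted and plated on PDA. Colonies counted after 48 h (24 h for strain A). Detection limit 100 CFU/mL. Duplicate.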

Candida albicans [2] = experiment: Antifungal activity against Candida albicans ATCC 64124 after 48 hrs by broth dilution method; assay type: functional
How it was run: (§2)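 CLSI M27-A3 broth microdilution with minor modifications. Overnight YPD culture grown at 35 °C, 200 rpm, adjusted to OD600 0.12, diluted in RPMI 1640 buffered to pH 7.0 with 0.165 M MOPS to a final 1–2 × 10^3 CFU/mL. Test compounds at 0.015–31.3 µg/mL, 48 h at 35 °C, DMSO <1.25%. […] Triplicate.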

Candida albicans [3] = experiment: Antifungal activity against itraconazole and fluconazole susceptible Candida albicans ATCC MYA-2876 after 48 hrs by broth dilution method; assay type: functional
Candida albicans [4] = experiment: Antifungal activity against itraconazole and fluconazole resistant Candida albicans ATCC 90819 after 48 hrs by broth dilution method; assay type: functional; how it was run: as §2
Candida albicans [5] = experiment: Antifungal activity against itraconazole and fluconazole susceptible Candida albicans ATCC MYA-2310 after 48 hrs by broth dilution method; assay type: functional
Candida albicans [6] = experiment: Antifungal activity against itraconazole and fluconazole resistant Candida albicans ATCC MYA-1237 after 48 hrs by broth dilution method; assay type: functional; how it was run: as §2
Candida albicans [7] = experiment: Antifungal activity against itraconazole and fluconazole resistant Candida albicans ATCC MYA-1003 after 48 hrs by broth dilution method; assay type: functional; how it was run: as §2
Nakaseomyces glabratus [8] = experiment: Antifungal activity against Candida glabrata ATCC 2001 after 48 hrs by broth dilution method; assay type: functional, CBS 138
Pichia kudriavzevii = experiment: Antifungal activity against Candida krusei ATCC 6258 after 48 hrs by broth dilution method; assay type: functional
How it was run: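 Yeasts tested per CLSI M27-A3 with minor changes. An overnight YPD culture (35 °C, 200 rpm) was adjusted to OD600 0.12 and diluted in MOPS-buffered RPMI 1640 (pH 7.0) to a final 1–2 × 10^3 CFU/mL. Compounds 0.015–31.3 µg/mL, DMSO <1.25%.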

Candida parapsilosis [9] = experiment: Antifungal activity against Candida parapsilosis ATCC 22019 after 48 hrs by broth dilution method; assay type: functional
Aspergillus nidulans [10] = experiment: Antifungal activity against Aspergillus nidulans ATCC 38163 after 48 hrs by broth dilution method; assay type: functional
How it was run: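 A. nidulans run per CLSI M38-A2. PDA spores were filtered through glass wool and counted by hemocytometer. Test range 0.03–31.3 µg/mL in MOPS-buffered RPMI 1640 (pH 7.0), final 5 × 10^5 CFU/mL.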

Aspergillus terreus = experiment: Antifungal activity against Aspergillus terreus ATCC MYA-3633 after 48 hrs by broth dilution method; assay type: functional
How it was run: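 Molds tested per CLSI M38-A2. Spores were harvested from sporulating PDA cultures by filtering through glass wool and counted on a hemocytometer. Serial dilutions (0.03–31.3 µg/mL) were made in RPMI 1640 buffered to pH 7.0 with 0.165 M MOPS, final inoculum 5 × 10^5 CFU/mL.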

Candida parapsilosis [11] = experiment: Antifungal activity against Candida parapsilosis ATCC 22019 after 48 hrs in the presence of 10% FBS by broth dilution method; assay type: functional; conditions: Lodderomyces parapsilosis, ATCC 22019, 48 h
Aspergillus nidulans [12] = experiment: Antifungal activity against Aspergillus nidulans ATCC 38163 after 48 hrs in the presence of 10% FBS by broth dilution method; assay type: functional; conditions: ATCC 38163, 48 h
Candida albicans [13] = experiment: Antibiofilm activity against voriconazole resistant Candida albicans ATCC 64124 sessile cells incubated for 24 hrs by XTT reduction assay; assay type: functional; conditions: ATCC 64124, 24 h
How it was run: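 Strain B grown overnight in YPD broth at 35 °C, diluted to OD600 0.1 (~10^6 CFU/mL), then grown statically for 24 h at 37 °C to form biofilm. Washed with PBS, then drug in RPMI 1640 at 0.12–62.5 µg/mL for 24 h at 37 °C. Read-out: XTT 0.5 mg/mL with menadione 1 µM, 2 h, A490. SMIC50/SMIC80 are 50%/80% decreases versus drug-free biofilm. Duplicate.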

Candida parapsilosis [14] = experiment: Fungistatic activity against Candida parapsilosis ATCC 22019 at 1 to 4 times MIC incubated for 24 hrs by time kill assay; assay type: functional; how it was run: as §1
Candida albicans [15] = experiment: Inhibition of 14alpha-demethylase in Candida albicans ATCC 10231 assessed as ergosterol levels at 0.12 ug/mL by GC-MS analysis; parameters: scale not given: the % may be the effect or the level left
How it was run: (§3)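 Sterols were extracted from treated C. albicans ATCC 10231 (strain A) cells and profiled by GC-MS. Each sterol (lanosterol, ergosterol, eburicol, 14α-methyl ergosta-8,24(28)-diene-3β,6α-diol) is reported as a percentage of the sterol composition. A DMSO-treated culture served as the no-drug comparison.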

Candida albicans [16] = experiment: Inhibition of 14alpha-demethylase in Candida albicans ATCC 10231 assessed as lanosterol levels at 0.12 ug/mL by GC-MS analysis; parameters: scale not given: the % may be the effect or the level left; how it was run: as §3
Candida albicans [17] = experiment: Inhibition of 14alpha-demethylase in Candida albicans ATCC 10231 assessed as eburicol levels at 0.12 ug/mL by GC-MS analysis; parameters: scale not given: the % may be the effect or the level left; how it was run: as §3
Candida albicans [18] = experiment: Inhibition of 14alpha-demethylase in Candida albicans ATCC 10231 assessed as 14alpha-methyl ergosta-8,24(28)-dien-3beta,6alpha-diol levels at 0.12 ug/mL by GC-MS analysis; parameters: scale not given: the % may be the effect or the level left; how it was run: as §3
Nakaseomyces glabratus [19] = experiment: Fungistatic activity against Candida glabrata ATCC 2001 at 4 times MIC incubated for 24 hrs by time kill assay; assay type: functional; conditions: CBS 138; how it was run: as §1
Candida albicans [20] = experiment: Inhibition of 14alpha-demethylase in Candida albicans ATCC 10231 assessed as total sterol levels at 0.12 ug/mL by GC-MS analysis; parameters: scale not given: the % may be the effect or the level left
Candida albicans [21] = experiment: Antifungal activity against Candida albicans ATCC 10231 at […] ug/mL incubated for 1 hr by propidium iodide staining-based fluorescence microscopic method; assay type: functional
Candida albicans [22] = experiment: Antifungal activity against Candida albicans ATCC 10231 after 48 hrs by broth dilution method; assay type: functional; conditions: ATCC 10231, 48 h
Aspergillus flavus = experiment: Antifungal activity against Aspergillus flavus ATCC MYA-3631 after 48 hrs by broth dilution method; assay type: functional; conditions: ATCC MYA-3631, 48 h
Candida albicans [23] = experiment: Antifungal activity against Candida albicans ATCC 10231 after 48 hrs in the presence of 10% FBS by broth dilution method; assay type: functional; conditions: ATCC 10231, 48 h
[24] = Aqueous solubility of the compound; assay type: physicochemical; conditions: buffer
[25] = Solubility of the compound in DMSO; assay type: physicochemical
Candida albicans [26] = experiment: Ratio of MIC80 for voriconazole resistant Candida albicans ATCC 64124 sessile cells to MIC for voriconazole resistant Candida albicans ATCC 64124; assay type: functional

C[C@@H](c1ncncc1F)[C@](O)(Cn1cncn1)c1ccc(F)cc1F [VORICONAZOLE]
Activity (Candida albicans [1]): Active | MIC=<50 (Candida albicans [2]): 11.2 µM (≈ 3.91 µg/mL) | MIC=<50 (Candida albicans [3]): 5.6 µM (≈ 1.96 µg/mL) | MIC=<50 (Candida albicans [4]): 5.6 µM (≈ 1.96 µg/mL) | MIC=<50 (Candida albicans [5]): 2.8 µM (≈ 0.978 µg/mL) | MIC=<50 (Candida albicans [6]): 22.3 µM (≈ 7.79 µg/mL) | MIC=<50 (Candida albicans [7]): 5.6 µM (≈ 1.96 µg/mL) | MIC=<50 (Nakaseomyces glabratus [8]): 0.17 µM (≈ 0.0594 µg/mL) | MIC=<50 (Pichia kudriavzevii): 0.34 µM (≈ 0.119 µg/mL) | MIC=<50 (Candida parapsilosis [9]): <0.06 µM | MIC=<50 (Aspergillus nidulans [10]): 0.34 µM (≈ 0.119 µg/mL) | MIC=<50 (Aspergillus terreus): 0.34 µM (≈ 0.119 µg/mL) | MIC (Candida parapsilosis [11]): 0.015 µg/mL | MIC (Aspergillus nidulans [12]): 0.12 µg/mL | MIC50 (Candida albicans [13]): 62.5 µg/mL (≈ 179 µM) | MIC80 (Candida albicans [13]): 62.5 µg/mL (≈ 179 µM) | Activity (Candida parapsilosis [14]): Active | Activity (Candida albicans [15]): 64.9% | Activity (Candida albicans [16]): 18.5% | Activity (Candida albicans [17]): 2.14% | Activity (Candida albicans [18]): 10.1% | Activity (Nakaseomyces glabratus [19]): Active | Activity (Candida albicans [20]): 1.56 to 2.79%

CCCCCCCCCCCCCCOC[C@H]1O[C@H](O[C@@H]2[C@@H](O)[C@H](O[C@H]3O[C@H](CN)[C@@H](O)[C@H](O)[C@H]3N)[C@@H](N)C[C@H]2N)[C@H](O)[C@@H](N)[C@@H]1O
Activity (Candida albicans [21]): Active

CCCCCCCCCCN1CCN(CC(O)(Cn2cncn2)c2ccc(Cl)cc2Cl)CC1 (stereo not given)
MIC (Candida albicans [22]): 3.9 µM (≈ 1.94 µg/mL) | MIC (Candida albicans [4]; Candida albicans, ATCC 90819, 48 h): 7.9 µM (≈ 3.92 µg/mL) | MIC (Nakaseomyces glabratus [8]; Nakaseomyces glabratus, CBS 138, 48 h): 2 µM (≈ 0.993 µg/mL) | MIC (Pichia kudriavzevii; Pichia kudriavzevii, ATCC 6258, 48 h): 3.9 µM (≈ 1.94 µg/mL) | MIC (Candida parapsilosis [9]; Lodderomyces parapsilosis, ATCC 22019, 48 h): 0.48 µM (≈ 0.238 µg/mL) | MIC (Aspergillus flavus): 7.9 µM (≈ 3.92 µg/mL) | MIC (Aspergillus nidulans [10]; Aspergillus nidulans, ATCC 38163, 48 h): 7.9 µM (≈ 3.92 µg/mL) | MIC (Aspergillus terreus; Aspergillus terreus, ATCC MYA-3633, 48 h): 7.9 µM (≈ 3.92 µg/mL) | MIC (Candida albicans [23]): 1.95 µg/mL | MIC (Candida parapsilosis [11]): 0.24 µg/mL | MIC (Aspergillus nidulans [12]): 3.9 µg/mL | MIC50 (Candida albicans [13]): 15.6 µg/mL (≈ 31.4 µM) | MIC80 (Candida albicans [13]): 31.3 µg/mL (≈ 63 µM) | solubility [24]: Soluble | solubility [25]: Soluble | Ratio (Candida albicans [26]): 1 - 2
